Source: ChEMBL document CHEMBL1124778, “Synthesis and biological evaluation of prodrugs of zidovudine” (J Med Chem, 1990)

Key:
[1] = In vitro time required for 50% hydrolysis at 37 degree Celsius upon incubation in rat hepatic microsomes; type: functional; details: Liver
Outline: (§1)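 Ester (10 mg/mL DMSO stock, diluted 1:100) incubated at 37 °C in human plasma or in rat hepatic microsomes (15.5 mg protein/mL solution). Samples taken over 0–4 h and quenched in ice-cold methanol. Remaining ester quantified by reverse-phase HPLC. t1/2 = time to 50% hydrolysis.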

[2] = system: Human immunodeficiency virus 1; test: Evaluated in vitro for the concentration required to produce 50% inhibition of replication of HIV-1; type: functional, organism-based
H9 = test: Evaluated in vitro for the concentration required to produce 50% inhibition of proliferation of H9 lymphocytes; type: functional, cell-based; details: Homo sapiens
Outline: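 H9 lymphoblastoid cells grown in RPMI 1640 with 15% FBS, penicillin/streptomycin and 2 mM L-glutamine at 37 °C under 5% CO2. Viability read by trypan blue dye exclusion. IC50 taken as the concentration giving 50% inhibition of proliferation.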

[3] = Evaluated for Partition coefficient in n-octanol and phosphate buffer pH 7.4; type: physicochemical; details: octanol/water
Outline: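 Ester solutions in n-octanol equilibrated with phosphate buffer (0.2 M, pH 7.4) at room temperature. Partition coefficient derived from the distribution between the two phases.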

[4] = In vitro time required for 50% hydrolysis at 37 degree Celsius upon incubation in human plasma; type: functional, cell-free; outline: as §1

IC50 [2] [µM] | PC [3] | Structure (SMILES) | T1/2 [1] [min] | IC50 (H9) [µM] | T1/2 [4] [min]
0.11 | 0.94 | Cc1cn([C@H]2C[C@H](N=[N+]=[N-])[C@@H](COC(=O)C(N)Cc3ccc(O)cc3)O2)c(=O)[nH]c1=O.O=C(O)C(F)(F)F (stereo partly drawn) | 5 | 300 | 60
– | 0.01 | Cc1cn([C@H]2C[C@H](N=[N+]=[N-])[C@@H](COC(=O)C(N)CCCCN)O2)c(=O)[nH]c1=O.O=C(O)C(F)(F)F (stereo partly drawn) | 14 | 300 | 30
0.11 | 3.3 | Cc1cn([C@H]2C[C@H](N=[N+]=[N-])[C@@H](COC(=O)C(N)Cc3ccccc3)O2)c(=O)[nH]c1=O.O=C(O)C(F)(F)F (stereo partly drawn) | 30 | 350 | 20
0.1 | 10.3 | CCC(C)C(N)C(=O)OC[C@H]1O[C@@H](n2cc(C)c(=O)[nH]c2=O)C[C@@H]1N=[N+]=[N-].O=C(O)C(F)(F)F (stereo partly drawn) | 19 | 250 | > 240

Further lines, the compound ahead of its results:

Structure (SMILES) | IC50 [2] [µM] | PC [3] | T1/2 [1] [min] | IC50 (H9) [µM] | T1/2 [4] [min]
CC1=C(/C=C/C(C)=C/C=C/C(C)=C/C(=O)OC[C@H]2O[C@@H](n3cc(C)c(=O)[nH]c3=O)C[C@@H]2N=[N+]=[N-])C(C)(C)CCC1 | 0.2 | 17.9 | 60 | 25 | 120
Cc1cn([C@H]2C[C@H](N=[N+]=[N-])[C@@H](COC(=O)c3cccnc3)O2)c(=O)[nH]c1=O | – | 1.6 | 30 | – | 10
Cc1cn([C@H]2C[C@H](N=[N+]=[N-])[C@@H](COC(=O)CN3CCOCC3)O2)c(=O)[nH]c1=O | – | 2.2 | 28 | 320 | 12
Cc1cn([C@H]2C[C@H](N=[N+]=[N-])[C@@H](CO)O2)c(=O)[nH]c1=O [ZIDOVUDINE] | 0.12 | 1.2 | – | 150 | –
Cc1cn(C2CC(N=[N+]=[N-])C(COC(=O)CCC(N)C(=O)O)O2)c(=O)[nH]c1=O (stereo not drawn) | – | 0.12 | 30 | 320 | 70
Cc1cn([C@H]2C[C@H](N=[N+]=[N-])[C@@H](COC(=O)C3=CN(C)C=CC3)O2)c(=O)[nH]c1=O | 0.05 | 7.2 | 110 | 336 | > 240
